Test results: ChEMBL document CHEMBL1148531, “The discovery of new 11beta-hydroxysteroid dehydrogenase type 1 inhibitors by common feature pharmacophore modeling and virtual screening” (J Med Chem, 2006)
Activity calls are given as the source filed them. The calls are words filed in the database; no cut-off is given here.

Legend:
[1] = molecular target: Mineralocorticoid receptor (Homo sapiens) (UniProt P08235); assay: Inhibition of MR-mediated transactivation of galactosidase reporter gene in HEK293 cells
[2] = molecular target: T1, 11-beta-hydroxysteroid dehydrogenase 1 (Homo sapiens, UniProt P28845); assay: Inhibition of human recombinant 11-beta-HSD1 expressed in HEK293 cells at 10 uM; format: cell-based; set-up: scale not given: the % may be the effect or the level left
Outline: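 Lysates of HEK-293 cells expressing human 11β-HSD1; conversion of 200 nM tritiated cortisone with 500 µM NADPH, test compound at 10 µM; percent inhibition reported.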
Target sequence in this assay (P28845 whole entry, looked up): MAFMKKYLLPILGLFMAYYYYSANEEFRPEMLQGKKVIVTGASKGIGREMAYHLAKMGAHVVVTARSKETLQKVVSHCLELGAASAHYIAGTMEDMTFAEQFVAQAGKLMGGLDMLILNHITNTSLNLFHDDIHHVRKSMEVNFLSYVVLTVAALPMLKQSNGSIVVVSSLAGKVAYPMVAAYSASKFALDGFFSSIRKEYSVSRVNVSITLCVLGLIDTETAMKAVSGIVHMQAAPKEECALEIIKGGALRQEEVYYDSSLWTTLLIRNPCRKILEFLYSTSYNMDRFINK

[3] = molecular target: T2, 17-beta-hydroxysteroid dehydrogenase type 1 (Homo sapiens, UniProt P14061); assay: Inhibition of human recombinant 17betaHSD1 expressed in HEK293 cells; format: cell-based
T2 sequence (P14061 whole entry): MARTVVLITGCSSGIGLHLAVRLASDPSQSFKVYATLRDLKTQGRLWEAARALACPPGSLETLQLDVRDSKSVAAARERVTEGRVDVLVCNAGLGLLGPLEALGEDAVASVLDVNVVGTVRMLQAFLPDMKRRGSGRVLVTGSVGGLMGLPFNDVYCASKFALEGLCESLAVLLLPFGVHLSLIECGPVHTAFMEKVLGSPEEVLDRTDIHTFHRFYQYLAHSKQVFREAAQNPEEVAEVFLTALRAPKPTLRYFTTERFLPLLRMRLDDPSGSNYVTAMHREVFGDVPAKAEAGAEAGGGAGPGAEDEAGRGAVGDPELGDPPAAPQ
Outline: (§1)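 Lysates of HEK-293 cells expressing human recombinant enzyme; inhibitor 50 nM–30 µM final, DMSO ≤0.1%. 11β-HSD1: 200 nM [1,2,6,7-3H]cortisone, 500 µM NADPH. 17β-HSD1: 200 nM radiolabeled estrone, 500 µM NADPH. 17β-HSD2: 200 nM radiolabeled estradiol, 500 µM NADP+. IC50 by nonlinear regression, first-order kinetics; mean ± SD, at least four experiments.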

[4] = molecular target: T1, 11-beta-hydroxysteroid dehydrogenase 1; assay: Inhibition of human recombinant 11-beta-HSD1 transfected in intact HEK293 cells; format: cell-based
Outline: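 HEK-293 cells cotransfected (calcium phosphate) with 11β-HSD1 and H6PDH plasmids, replated after 6 h at 30000 cells/well in steroid-free DMEM for 18 h. Inhibitor 50 nM–20 µM final with 200 nM radiolabeled cortisone, 90 min at 37 °C; stopped with excess unlabeled steroids in methanol, TLC, scintillation counting. Mean ± SD, at least four experiments.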
Target sequence in this assay (P28845 whole entry): as the sequence (P28845 whole entry, looked up) above

[5] = molecular target: T3, 11-beta-hydroxysteroid dehydrogenase type 2 (Homo sapiens, UniProt P80365); assay: Inhibition of human recombinant 11betaHSD2 transfected in intact HEK293 cells; format: cell-based
T3 sequence (P80365 whole entry): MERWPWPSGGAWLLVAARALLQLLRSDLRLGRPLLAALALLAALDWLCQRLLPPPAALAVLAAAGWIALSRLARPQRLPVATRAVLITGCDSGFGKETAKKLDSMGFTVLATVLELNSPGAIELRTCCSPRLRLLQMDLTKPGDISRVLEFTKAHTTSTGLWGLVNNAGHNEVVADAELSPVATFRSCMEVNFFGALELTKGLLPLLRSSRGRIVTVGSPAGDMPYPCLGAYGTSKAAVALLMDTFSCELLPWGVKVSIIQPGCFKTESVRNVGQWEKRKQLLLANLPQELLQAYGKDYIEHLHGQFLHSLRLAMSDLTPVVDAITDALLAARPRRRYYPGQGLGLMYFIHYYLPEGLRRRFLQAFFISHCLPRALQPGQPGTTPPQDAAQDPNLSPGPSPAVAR

HEK293 = assay: Cytotoxicity against HEK293 cells upto 40 uM by MTT assay; format: functional, cell-based; conditions: Homo sapiens
Outline: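 HEK-293 cells on poly-D-lysine-coated wells exposed 4 h at 37 °C to 40 µM compound, then fresh medium with 0.5 mg/mL MTT; formazan dissolved in DMSO, absorbance A570 − A690. Controls: chloroform 1% v/v and NaOH 50 mM.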

[6] = molecular target: T4, 17-beta-hydroxysteroid dehydrogenase type 2 (Homo sapiens, UniProt P37059); assay: Inhibition of human recombinant 17-beta-HSD2 expressed in HEK293 cells; format: cell-based
T4 sequence (P37059 whole entry): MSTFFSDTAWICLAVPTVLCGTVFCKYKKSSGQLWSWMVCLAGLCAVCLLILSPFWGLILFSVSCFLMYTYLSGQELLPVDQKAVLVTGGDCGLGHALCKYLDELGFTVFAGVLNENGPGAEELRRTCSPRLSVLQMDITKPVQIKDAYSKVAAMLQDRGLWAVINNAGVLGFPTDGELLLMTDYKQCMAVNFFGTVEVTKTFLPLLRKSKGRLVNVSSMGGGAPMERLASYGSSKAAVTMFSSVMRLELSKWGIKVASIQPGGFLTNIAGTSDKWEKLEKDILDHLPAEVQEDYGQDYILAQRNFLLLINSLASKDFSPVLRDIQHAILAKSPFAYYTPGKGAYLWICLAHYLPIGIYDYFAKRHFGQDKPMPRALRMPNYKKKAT
Outline: as §1

[7] = molecular target: T5, 11-beta-hydroxysteroid dehydrogenase 1 (Mus musculus, UniProt P50172); assay: Inhibition of 11-beta-HSD1-dependent cortisone conversion to cortisol in mouse intact C2C12 cells; format: functional, cell-based
Outline: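 Differentiation: confluent C2C12 myoblasts kept 7 days in DMEM with 2% horse serum to form myotubes. Day-7 myotubes incubated 1 h at 37 °C with 200 nM radiolabeled cortisone and varying inhibitor (formation linear over 15–60 min). Steroids extracted from medium with ethyl acetate, separated by TLC, conversion by scintillation counting.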

[8] = molecular target: T5, 11-beta-hydroxysteroid dehydrogenase 1; assay: Inhibition of 11-beta-HSD1-dependent cortisone conversion to cortisol in mouse intact 3T3 L1 cells; format: functional, cell-based
Outline: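 3T3-L1 preadipocytes grown to confluence, held 48 h, differentiated 48 h (0.25 mM IBMX, 0.5 µM dexamethasone, 1 µg/mL insulin), then insulin medium 72 h, then insulin-free. Adipocytes incubated 45 min at 37 °C with 200 nM radiolabeled cortisone plus inhibitor at various concentrations. Medium steroids extracted, separated by TLC, scintillation counted.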

Glucocorticoid receptor = molecular target: T6, Glucocorticoid receptor (Homo sapiens, UniProt P04150); assay: Inhibition of GR-mediated transactivation of galactosidase reporter gene in HEK293 cells in absence of 11betaHSD1; format: functional, cell-based
T6 sequence (P04150 whole entry): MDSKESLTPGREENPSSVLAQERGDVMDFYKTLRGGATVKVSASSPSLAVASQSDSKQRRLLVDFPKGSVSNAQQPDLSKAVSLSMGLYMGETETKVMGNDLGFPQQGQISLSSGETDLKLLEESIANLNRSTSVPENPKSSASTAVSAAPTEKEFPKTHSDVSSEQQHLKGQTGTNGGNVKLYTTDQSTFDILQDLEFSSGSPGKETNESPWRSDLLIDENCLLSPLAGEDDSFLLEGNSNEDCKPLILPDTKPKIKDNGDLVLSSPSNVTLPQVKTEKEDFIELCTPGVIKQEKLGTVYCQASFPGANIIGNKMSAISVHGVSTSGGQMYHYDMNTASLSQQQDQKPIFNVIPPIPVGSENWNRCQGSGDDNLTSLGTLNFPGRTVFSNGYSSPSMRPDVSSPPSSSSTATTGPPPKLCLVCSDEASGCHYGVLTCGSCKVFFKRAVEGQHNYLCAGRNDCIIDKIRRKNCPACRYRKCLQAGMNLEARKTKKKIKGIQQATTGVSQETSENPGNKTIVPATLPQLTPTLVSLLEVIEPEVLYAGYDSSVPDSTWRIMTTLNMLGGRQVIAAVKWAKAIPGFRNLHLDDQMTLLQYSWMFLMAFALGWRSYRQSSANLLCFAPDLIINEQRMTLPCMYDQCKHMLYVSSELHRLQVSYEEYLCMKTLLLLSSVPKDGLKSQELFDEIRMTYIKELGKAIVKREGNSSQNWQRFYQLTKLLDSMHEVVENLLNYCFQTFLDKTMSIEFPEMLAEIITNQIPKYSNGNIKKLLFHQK
Outline: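 HEK-293 cells transfected with pMMTV-LacZ, pCMV-LUC and GR plus empty pcDNA3 (no 11β-HSD1/H6PDH). After 6 h, washed into steroid-free medium, then 24 h with 100 nM cortisol and graded inhibitor. β-Galactosidase normalized to luciferase, as % of steroid-only control. Four independent experiments, means ± SD.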

[9] = molecular target: T7, Mineralocorticoid receptor (Homo sapiens, UniProt P08235); assay: Antagonist activity against MR; format: functional
T7 sequence (P08235 whole entry): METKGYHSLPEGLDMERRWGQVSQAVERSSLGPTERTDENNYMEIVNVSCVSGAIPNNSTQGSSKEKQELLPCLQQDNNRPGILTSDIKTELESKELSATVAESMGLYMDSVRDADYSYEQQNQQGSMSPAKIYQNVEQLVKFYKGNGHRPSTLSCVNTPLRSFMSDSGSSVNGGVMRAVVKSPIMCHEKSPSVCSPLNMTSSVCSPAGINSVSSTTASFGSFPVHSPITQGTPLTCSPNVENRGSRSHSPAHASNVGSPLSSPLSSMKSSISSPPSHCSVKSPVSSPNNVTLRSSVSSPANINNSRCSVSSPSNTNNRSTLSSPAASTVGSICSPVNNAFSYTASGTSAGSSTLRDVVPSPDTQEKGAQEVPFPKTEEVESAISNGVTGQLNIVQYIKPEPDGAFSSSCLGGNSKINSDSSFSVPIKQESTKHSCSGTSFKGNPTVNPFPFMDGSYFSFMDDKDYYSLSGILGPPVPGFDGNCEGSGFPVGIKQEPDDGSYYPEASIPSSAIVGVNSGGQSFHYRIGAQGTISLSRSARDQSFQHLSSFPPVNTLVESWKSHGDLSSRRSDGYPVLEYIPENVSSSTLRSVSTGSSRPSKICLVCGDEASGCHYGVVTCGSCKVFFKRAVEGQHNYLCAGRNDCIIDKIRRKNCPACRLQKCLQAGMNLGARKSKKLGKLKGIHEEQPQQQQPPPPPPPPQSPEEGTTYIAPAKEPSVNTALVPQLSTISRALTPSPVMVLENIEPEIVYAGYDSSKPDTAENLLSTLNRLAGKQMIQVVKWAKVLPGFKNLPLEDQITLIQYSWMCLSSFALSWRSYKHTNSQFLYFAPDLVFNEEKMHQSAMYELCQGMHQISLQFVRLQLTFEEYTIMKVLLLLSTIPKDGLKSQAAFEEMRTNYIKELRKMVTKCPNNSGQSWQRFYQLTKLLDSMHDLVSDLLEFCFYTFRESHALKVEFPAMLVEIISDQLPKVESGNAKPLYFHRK
Outline: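 HEK-293 cells on poly-L-lysine-coated wells, transfected with pMMTV-LacZ reporter, pCMV-LUC control and MR expression vector plus empty pcDNA3. […] Four independent experiments, means ± SD.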

T5 sequence (P50172 whole entry): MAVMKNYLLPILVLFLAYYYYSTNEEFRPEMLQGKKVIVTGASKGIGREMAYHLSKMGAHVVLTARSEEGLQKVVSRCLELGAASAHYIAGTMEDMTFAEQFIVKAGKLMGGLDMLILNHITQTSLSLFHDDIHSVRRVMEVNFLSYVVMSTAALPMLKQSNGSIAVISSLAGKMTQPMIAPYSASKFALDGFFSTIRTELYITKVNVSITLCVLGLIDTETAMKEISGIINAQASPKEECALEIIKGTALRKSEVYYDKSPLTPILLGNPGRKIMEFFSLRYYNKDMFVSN

SMILES | Activity [1] | IC50 [4] [µM] | IC50 [6] [µM] | IC50 [7] [µM] | IC50 [8] [µM] | Activity [2] [%] | IC50 [3] [µM] | IC50 [5] [µM] | Activity (HEK293) | IC50 (Glucocorticoid receptor) [µM] | IC50 [9] [µM]
CC1(C)[C@@H](N)CC[C@]2(C)[C@H]3C(=O)C=C4[C@@H]5C[C@@](C)(C(=O)O)CC[C@]5(C)CC[C@@]4(C)[C@]3(C)CC[C@@H]12 | – | 1.02 | – | – | – | > 70 | > 30 | 6.04 | Not toxic | – | –
CC(=O)O[C@H]1CC[C@]2(C)[C@H]3C(=O)C=C4[C@@H]5C[C@@](C)(C(=O)O)CC[C@]5(C)CC[C@@]4(C)[C@]3(C)CC[C@H]2C1(C)C [ACETOXOLONE] | – | – | 3.78 | – | – | > 70 | 18.8 | – | Not toxic | – | –
CC(=O)OC1CC[C@]2(C)C3=C(C(=O)C[C@H]2C1(C)C)[C@]1(C)CCC(C(C)CCC(=O)O)[C@@]1(C)CC3=O (some centres undefined) | – | – | – | – | – | > 70 | – | – | Not toxic | 11.8 | 21

Further lines, with some results ahead:

Activity [1] | IC50 [4] [µM] | IC50 [6] [µM] | IC50 [7] [µM] | IC50 [8] [µM] | SMILES | Activity [2] [%] | IC50 [3] [µM] | IC50 [5] [µM] | Activity (HEK293) | IC50 (Glucocorticoid receptor) [µM] | IC50 [9] [µM]
inactive | – | – | – | – | C[C@]12CCC(=O)C=C1CC[C@@H]1[C@@H]2C(=O)C[C@@]2(C)[C@H]1CC[C@]2(O)C(=O)CO | – | – | – | – | – | –
– | 5.21 | – | 4.17 | 3.9 | COc1ccc(CCNC(=O)C23CCC(C)(C(=O)C2=O)C3(C)C)cc1OC (centres undefined) | > 70 | 20.2 | – | Not toxic | – | –
– | – | 23.6 | – | – | C[C@H]1C[C@@]2(C)CC[C@](C)(C(=O)N[C@H](Cc3ccccc3)C(=O)O)C[C@@]2(C)C2=CC(=O)[C@@H]3[C@@]4(C)CC[C@H](O)C(C)(C)[C@@H]4CC[C@@]3(C)[C@@]21C | > 70 | > 30 | – | Not toxic | – | –
– | 3.84 | 10.3 | – | – | COC(=O)[C@@]1(C)CC[C@]2(C)CC[C@]3(C)C(=CC(=O)[C@@H]4[C@@]5(C)CC[C@H](Oc6ccccc6C(=O)O)C(C)(C)[C@@H]5CC[C@]43C)[C@@H]2C1 | > 70 | – | 48 | Not toxic | – | –
